Assay results taken from ChEMBL document CHEMBL3779892, “Increasing the binding affinity of VEGFR-2 inhibitors by extending their hydrophobic interaction with the active site: Design, synthesis and biological evaluation of 1-substituted-4-(4-methoxybenzyl)phthalazine derivatives” (Eur J Med Chem, 2016).

Tests used:
Type in all cases: functional
[1] = Growth inhibition of human HCT116 cells at 10 uM after 48 hrs by sulforhodamine B assay; conditions: HCT-116, 48 h, read-out: GI
Outline: (§1)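 Run at NCI on the 60-line panel. Cells grown in RPMI 1640 with 5% FBS and 2 mM L-glutamine, plated at 5000–40,000 cells/well by doubling time, and held 24 h at 37 °C before dosing. Drug (DMSO stock) given at a single final 10 µM in triplicate wells for 48 h. Adherent cells fixed with cold TCA (10% final), suspension cells with 16% TCA. SRB stain read at 515 nm. Percent growth from Tz, C and Ti.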

[2] = system: CCRF-CEM; experiment: Growth inhibition of human CCRF-CEM cells at 10 uM after 48 hrs by sulforhodamine B assay; conditions: read-out: GI; outline: as §1
[3] = system: NCI-H460; experiment: Growth inhibition of human NCI-H460 cells at 10 uM after 48 hrs by sulforhodamine B assay; conditions: NCI-H460, 48 h, read-out: GI; outline: as §1
[4] = system: NCI-H522; experiment: Growth inhibition of human NCI-H522 cells at 10 uM after 48 hrs by sulforhodamine B assay; conditions: NCI-H522, 48 h, read-out: GI; outline: as §1
[5] = Growth inhibition of human LOXIMVI cells at 10 uM after 48 hrs by sulforhodamine B assay; conditions: LOX IMVI, read-out: GI; outline: as §1
[6] = Growth inhibition of human OVCAR8 cells at 10 uM after 48 hrs by sulforhodamine B assay; conditions: OVCAR-8, 48 h, read-out: GI; outline: as §1
[7] = Growth inhibition of human SNB19 cells at 10 uM after 48 hrs by sulforhodamine B assay; conditions: SNB-19, 48 h, read-out: GI; outline: as §1
[8] = Growth inhibition of human HOP92 cells at 10 uM after 48 hrs by sulforhodamine B assay; conditions: HOP-92, 48 h, read-out: GI; outline: as §1
[9] = Growth inhibition of human OVCAR3 cells at 10 uM after 48 hrs by sulforhodamine B assay; conditions: OVCAR-3, 48 h, read-out: GI; outline: as §1
[10] = Growth inhibition of human SKOV3 cells at 10 uM after 48 hrs by sulforhodamine B assay; conditions: SK-OV-3, 48 h, read-out: GI; outline: as §1
[11] = Growth inhibition of human Caki1 cells at 10 uM after 48 hrs by sulforhodamine B assay; conditions: CAKI-1, 48 h, read-out: GI; outline: as §1
[12] = Growth inhibition of human UO31 cells at 10 uM after 48 hrs by sulforhodamine B assay; conditions: UO-31, 48 h, read-out: GI
Outline: (§2)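 NCI-60 panel, adherent cells grown in RPMI 1640 with 5% FBS and 2 mM L-glutamine, plated at 5000–40,000 cells/well and preincubated 24 h at 37 °C, 5% CO2. 10 µM final compound from DMSO stock, triplicate wells, 48 h. Fixed with cold TCA (10% final, 60 min, 4 °C) and stained with 0.4% SRB. Absorbance read at 515 nm; growth calculated against time-zero and control wells.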

[13] = system: U-251; experiment: Growth inhibition of human U251 cells at 10 uM after 48 hrs by sulforhodamine B assay; conditions: U-251, 48 h, read-out: GI; outline: as §2
[14] = system: SK-MEL-5; experiment: Growth inhibition of human SK-MEL-5 cells at 10 uM after 48 hrs by sulforhodamine B assay; conditions: SK-MEL-5, 48 h, read-out: GI; outline: as §1
[15] = system: HT-29; experiment: Growth inhibition of human HT-29 cells at 10 uM after 48 hrs by sulforhodamine B assay; conditions: HT-29, 48 h, read-out: GI; outline: as §1
[16] = Growth inhibition of human RXF393 cells at 10 uM after 48 hrs by sulforhodamine B assay; conditions: RXF 393, 48 h, read-out: GI; outline: as §1
[17] = system: MDA-MB-435; experiment: Growth inhibition of human MDA-MB-435 cells at 10 uM after 48 hrs by sulforhodamine B assay; conditions: MDA-MB-435, 48 h, read-out: GI; outline: as §1
[18] = system: A498; experiment: Growth inhibition of human A498 cells at 10 uM after 48 hrs by sulforhodamine B assay; conditions: A498, 48 h, read-out: GI; outline: as §1
[19] = system: MDA-MB-468; experiment: Growth inhibition of human MDA-MB-468 cells at 10 uM after 48 hrs by sulforhodamine B assay; conditions: MDA-MB-468, 48 h, read-out: GI; outline: as §1
[20] = system: NCI-H226; experiment: Growth inhibition of human NCI-H226 cells at 10 uM after 48 hrs by sulforhodamine B assay; conditions: NCI-H226, 48 h, read-out: GI; outline: as §1
[21] = Growth inhibition of human HCT15 cells at 10 uM after 48 hrs by sulforhodamine B assay; conditions: HCT-15, 48 h, read-out: GI; outline: as §1
[22] = system: A549; experiment: Growth inhibition of human A549 cells at 10 uM after 48 hrs by sulforhodamine B assay; conditions: A549, 48 h, read-out: GI; outline: as §1
[23] = system: Malme-3M; experiment: Growth inhibition of human MALME-3M cells at 10 uM after 48 hrs by sulforhodamine B assay; conditions: read-out: GI; outline: as §1
[24] = Growth inhibition of human PC3 cells at 10 uM after 48 hrs by sulforhodamine B assay; conditions: PC-3, 48 h, read-out: GI; outline: as §1
[25] = system: MDA-MB-231; experiment: Growth inhibition of human MDA-MB-231 cells at 10 uM after 48 hrs by sulforhodamine B assay; conditions: MDA-MB-231, 48 h, read-out: GI; outline: as §1
[26] = Growth inhibition of human OVCAR5 cells at 10 uM after 48 hrs by sulforhodamine B assay; conditions: OVCAR-5, 48 h, read-out: GI; outline: as §1
[27] = Growth inhibition of human SF268 cells at 10 uM after 48 hrs by sulforhodamine B assay; conditions: SF-268, 48 h, read-out: GI; outline: as §1
[28] = system: NCI-H23; experiment: Growth inhibition of human NCI-H23 cells at 10 uM after 48 hrs by sulforhodamine B assay; conditions: NCI-H23, 48 h, read-out: GI; outline: as §1
[29] = system: M14; experiment: Growth inhibition of human M14 cells at 10 uM after 48 hrs by sulforhodamine B assay; conditions: M14, 48 h, read-out: GI; outline: as §1
[30] = system: ACHN; experiment: Growth inhibition of human ACHN cells at 10 uM after 48 hrs by sulforhodamine B assay; conditions: read-out: GI; outline: as §1
[31] = Growth inhibition of human SW620 cells at 10 uM after 48 hrs by sulforhodamine B assay; conditions: SW-620, 48 h, read-out: GI; outline: as §2
[32] = system: SN12C; experiment: Growth inhibition of human SN12C cells at 10 uM after 48 hrs by sulforhodamine B assay; conditions: read-out: GI; outline: as §1
[33] = system: SR; experiment: Growth inhibition of human SR cells at 10 uM after 48 hrs by sulforhodamine B assay; conditions: read-out: GI
Outline: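 NCI-60 screen. Cells were grown in RPMI 1640 with 5% FBS and 2 mM L-glutamine, plated at 5000–40,000 cells/well and held 24 h at 37 °C, 5% CO2. Single 10 µM final dose from DMSO stock, triplicate wells, 48 h. Settled cells were fixed with 80% TCA (16% final) and stained with 0.4% SRB. Dye was solubilized in 10 mM Tris and read at 515 nm. Growth was calculated against time-zero and untreated wells.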

[34] = Growth inhibition of human Hs 578T cells at 10 uM after 48 hrs by sulforhodamine B assay; conditions: read-out: GI; outline: as §1

SMILES	inhibition of growth at 10 µM [1]	inhibition of growth at 10 µM [2]	inhibition of growth at 10 µM [3]	inhibition of growth at 10 µM [4]	inhibition of growth at 10 µM [5]	inhibition of growth at 10 µM [6]	inhibition of growth at 10 µM [7]	inhibition of growth at 10 µM [8]	inhibition of growth at 10 µM [9]	inhibition of growth at 10 µM [10]	inhibition of growth at 10 µM [11]	inhibition of growth at 10 µM [12]	inhibition of growth at 10 µM [13]	inhibition of growth at 10 µM [14]	inhibition of growth at 10 µM [15]	inhibition of growth at 10 µM [16]	inhibition of growth at 10 µM [17]	inhibition of growth at 10 µM [18]	inhibition of growth at 10 µM [19]	inhibition of growth at 10 µM [20]	also measured
COc1ccc(Cc2nnc(Nc3cccc(OC)c3)c3ccccc23)cc1	40%	< 30%	< 30%	63%	< 30%	< 30%	30%	53%	< 30%	< 30%	< 30%	57%	< 30%	< 30%	< 30%	32%	< 30%	< 30%	< 30%	37%	inhibition of growth at 10 µM [21]: < 30%; inhibition of growth at 10 µM [22]: < 30%; inhibition of growth at 10 µM [23]: < 30%; inhibition of growth at 10 µM [24]: 30%; inhibition of growth at 10 µM [25]: 37%; inhibition of growth at 10 µM [26]: < 30%; inhibition of growth at 10 µM [27]: < 30%; inhibition of growth at 10 µM [28]: < 30%; inhibition of growth at 10 µM [29]: < 30%; inhibition of growth at 10 µM [30]: < 30%; inhibition of growth at 10 µM [31]: < 30%; inhibition of growth at 10 µM [32]: < 30%; inhibition of growth at 10 µM [33]: 35%; inhibition of growth at 10 µM [34]: < 30%
COc1ccc(Cc2nnc(Nc3ccc(Cl)c(C(F)(F)F)c3)c3ccccc23)cc1	73%	52%	74%	49%	< 30%	40%	43%	58%	59%	< 30%	35%	63%	59%	< 30%	48%	33%	< 30%	46%	54%	43%	inhibition of growth at 10 µM [21]: 58%; inhibition of growth at 10 µM [22]: 62%; inhibition of growth at 10 µM [23]: < 30%; inhibition of growth at 10 µM [24]: 61%; inhibition of growth at 10 µM [25]: 40%; inhibition of growth at 10 µM [26]: 33%; inhibition of growth at 10 µM [27]: < 30%; inhibition of growth at 10 µM [28]: 40%; inhibition of growth at 10 µM [29]: 48%; inhibition of growth at 10 µM [30]: 45%; inhibition of growth at 10 µM [31]: < 30%; inhibition of growth at 10 µM [32]: 46%; inhibition of growth at 10 µM [33]: 43%; inhibition of growth at 10 µM [34]: 34%
COc1ccc(Cc2nnc(Nc3ccc(OC)cc3)c3ccccc23)cc1	34%	< 30%	< 30%	< 30%	< 30%	< 30%	< 30%	55%	< 30%	< 30%	< 30%	43%	< 30%	< 30%	< 30%	< 30%	< 30%	47%	< 30%	< 30%	inhibition of growth at 10 µM [21]: < 30%; inhibition of growth at 10 µM [22]: < 30%; inhibition of growth at 10 µM [23]: < 30%; inhibition of growth at 10 µM [24]: < 30%; inhibition of growth at 10 µM [25]: 36%; inhibition of growth at 10 µM [26]: < 30%; inhibition of growth at 10 µM [27]: < 30%; inhibition of growth at 10 µM [28]: < 30%; inhibition of growth at 10 µM [29]: < 30%; inhibition of growth at 10 µM [30]: < 30%; inhibition of growth at 10 µM [31]: < 30%; inhibition of growth at 10 µM [32]: 34%; inhibition of growth at 10 µM [33]: 34%; inhibition of growth at 10 µM [34]: < 30%
COc1ccc(Cc2nnc(Nc3ccc(Cl)cc3)c3ccccc23)cc1	66%	46%	45%	38%	58%	35%	38%	76%	40%	< 30%	37%	68%	38%	35%	50%	32%	30%	53%	42%	34%	inhibition of growth at 10 µM [21]: 33%; inhibition of growth at 10 µM [22]: 40%; inhibition of growth at 10 µM [23]: < 30%; inhibition of growth at 10 µM [24]: 51%; inhibition of growth at 10 µM [25]: 36%; inhibition of growth at 10 µM [26]: < 30%; inhibition of growth at 10 µM [27]: < 30%; inhibition of growth at 10 µM [28]: 39%; inhibition of growth at 10 µM [29]: 47%; inhibition of growth at 10 µM [30]: 47%; inhibition of growth at 10 µM [31]: < 30%; inhibition of growth at 10 µM [32]: 50%; inhibition of growth at 10 µM [33]: 54%; inhibition of growth at 10 µM [34]: 35%
